Reference: the RNAGym collection of RNA variant scans (doi:10.1126/science.aae0568)
This sample holds only a part of the variants without activity.

B1: tRNA (parent)
chain: GUUCCGUUGGCGUAAUGGUAACGCGUCUCCCUCCUAAGGAGAAGACUGCGGGUUCGAGUCCCGUACGGAACG

Variants of: B1
Test: yeast fitness relative to wild type (ratio to wild type); higher = fitter; tRNA-Arg(CCU), competitive growth, 37 C, YPD
Summary of the method: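 Changes in genotype frequencies gave Darwinian fitness relative to wild type. Frequencies were read by 100-nucleotide paired-end sequencing of gene amplicons before and after pooled Saccharomyces cerevisiae strains, carrying tRNA-Arg(CCU) gene variants at the native locus, were competed in YPD at 37°C for 24 hours in six replicates. A genotype was kept only with ≥ 100 starting reads, and estimates < 0.5 were set to 0.5.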

| Variant | yeast fitness |
| --- | --- |
| GUUCCGUUGGCGUGAUGGUAACGCGUCUCCCUCCUAAGGAGAAGACUGCGGGUCCGAGUCCCGUACGGAGCG [A14G U54C A70G] | 0.535 |
| GUUCCGUUGGCGUUAUGGUAACGCGUCUCCCUCCUAUGGAGAAGACUGCGGGUUCGAGUCACGUUCGGAACG [A14U A37U C61A A65U] | ≤ 0.5 |
| GUUCCGUUGGCGUUAUGGUAACGCGUCUCCCUCCUAAGGAGAAGACUGCGGGUUCGAGUCCCGUACGGAGCG [A14U A70G] | 0.734 |
| GUUCCGUUGGCGUUAUGGUCACGCGUCUCCCUCCUAAGGAGAAGACUGCGGGUUCGAGCCCCGUACGGAACG [A14U A20C U59C] | ≤ 0.5 |
| GUUCCGUUGGCGUGAUGGUAACGCGUCUCCCUCCUAAGGAGAAGACUGCGGGUCCGAGUCCCGUACGGAACG [A14G U54C] | 0.633 |
| GUUCCGUUGGCGUUGUGGUAACGUGUCUCCUUCCUAAGGAGAAGACUGCGGGUUCGAGUCUCGUACGGAACG [A14U A15G C24U C31U C61U] | ≤ 0.5 |
| GUUCCGUUGGCGUGAUGGUAACGCGUCUCCCUCCUAAGGAGAAGACUGCGGGGUCAAGUCUCGUACGGAACG [A14G U53G G56A C61U] | 0.656 |
| GUUCCGUUGGCGUGAUGGUAACGCGUCUCCCUCCUAAGGAGAAGACCGCGGGUUCGAGUCCCGUACGGCACG [A14G U47C A69C] | 0.706 |
| GUUCCGUUGGCGUUAUGGUAACGCGUCUCCCUCCUAAGGAGAGGACUGCGGGUUCGAGGCCGAUACGGAACG [A14U A43G U59G C62G G63A] | 0.558 |
| GUUCCGUUGGCGUUUUGGUAACGCGUCUCCCUCGUAAGGAGCAGACUGCGGGUUCGAGUCCCGUACGGAACG [A14U A15U C34G A42C] | 0.537 |
| GUUCCGUUGGCGUUAUGGUACCGCGUCUCCCUCCUCAGGAGAAGACUGAGGGUUCGAGUCCCGUACGCAACG [A14U A21C A36C C49A G68C] | ≤ 0.5 |
| GUUCCGUUGGCGUUAUGGUCACGCGUCUCCCUCCUAAGGAGAAGACUGCGGGUUCGAGACCCGUAAGGAACG [A14U A20C U59A C66A] | ≤ 0.5 |
| GUUCCGUUGGCGUUAUGGUACCGCGUCUCCCUCCUAAGGAAAAGACUGCGGGUUCGAGUCCCGUACCGAACG [A14U A21C G41A G67C] | ≤ 0.5 |
| GUUCCGUUGGCGUUAUGGUAACGCGUCUCCCUCCUAAGGAGAUGACUGCGGGUUCGAGACCCGUACGGAACG [A14U A43U U59A] | ≤ 0.5 |
| GUUCCGUUGGCGUUAUGGUAACGCGUCUCCCUCCUAAGGAGAAGACUGCGGGUUCGUGUACCGUACGGAACG [A14U A57U C60A] | ≤ 0.5 |
| GUUCCGUUGGCGUUAUGGUGACGAGUCUCCUUCCUAUGGAGAAGACUACGGGUUCGAGUCCCGUACGGCACG [A14U A20G C24A C31U A37U G48A A69C] | ≤ 0.5 |
| GUUCCGUUGGCGUUAUGGUAACGCGUCUCCCUCCUAAGGAGAAGACUGCGGGUUCGAGUCCCGUACGGUCCG [A14U A69U A70C] | ≤ 0.5 |
| GUUCCGUUGGCGUUAUGGUAACGCGUCUCCCUCCUAUGGAGAAGACUGCGGGUUCGAGUCCCGUGCGGAACG [A14U A37U A65G] | ≤ 0.5 |
| GUUCCGUUGGCGUUAUGGUAGCGCGUCUCCCUCCUAAGGAGAAGCCUGCGGGUUCGAGCCCCGUACGGAACG [A14U A21G A45C U59C] | ≤ 0.5 |

| Variant | yeast fitness |
| --- | --- |
| GUUCCGUUGGCGUUAUGGUAACGCGUCUCCCUCCUUAGGAGAAGGCUGCGGGUUCGAGUCCCGUACGGAACG [A14U A36U A45G] | ≤ 0.5 |
| GUUCCGUUGGCGUUAUGGUGACGCGUCUCGCUCCUAAGGAGCAGACUGCGGGUUCGAGUCCCGUACGGAACG [A14U A20G C30G A42C] | ≤ 0.5 |
| GUUCCGUUGGCGUUAUGGUAACGCGUCUCCCUCCUAAGGAGAAGGCUGCGGGCUCGAGUCCCGUACGGAACG [A14U A45G U53C] | ≤ 0.5 |
| GUUCCGUUGGCGUUAUGGUAACGCGUCUCCCUCCUAAGGAGAAGCCUGCGGGUUCGAGUCCCGUACGGUACG [A14U A45C A69U] | 0.592 |
| GUUCCGUUGGCGUUAUGGUAACGCGUCUCCCUCCUGAGGAGAAGACUGCGGGAUCGAGUCCCGUACGGAACG [A14U A36G U53A] | ≤ 0.5 |
| GUUCCGUUGGCGUUAUGGUCACACGUCUCCCUCCUAAGGAGAAGAAUGCGGGUUCGAGUCCCGCACGGAACG [A14U A20C G23A C46A U64C] | ≤ 0.5 |
| GUUCCGUUGGCGUUAUGGUAGCGCGUCUCCCUCCUAAGCAGAAGGCUGCGGGCUCGAGUCCCGUACGGAACG [A14U A21G G39C A45G U53C] | 0.521 |
| GUUCCGUUGGCGUUCUGGUAACGCGUCUCCCUCCUAAGGAGAAGACUGCGGGUUCGAGUCCCGUACGGAACG [A14U A15C] | 0.681 |
| GUUCCGUUGGCGUUGUGGUAACGCGUCUCCCUCCUAAGGAGAAGACUGCGGGUUCGAGUCCCGUACGGAACG [A14U A15G] | 0.725 |
| GUUCCGUUGGCGUUAUGGUUACGCGUCUCCCUCCUAAGGAGAAGACUGUGGGUUCGAGUCCCGUACGGAACG [A14U A20U C49U] | ≤ 0.5 |
| GUUCCGUUGGCGUUAUGGUAACGCGUCUCCCUCCUAUGGAGAAGUCUGCGGGUUCGAGUCCCGUACGGAACG [A14U A37U A45U] | ≤ 0.5 |
| GUUCCGUUGGCGUUAUGGUAACGCGUCUCCCUCCUAAGGAGCAGACUGCGGAUUCCAGUCCCGUACGGAACG [A14U A42C G52A G56C] | ≤ 0.5 |
| GUUCCGUUGGCGUUAUGGUAACGCGUCUCCCUCCUAAGGAGAUGACUGCGGGUUCGAGUCCCGUACGGAACG [A14U A43U] | 0.721 |
| GUUCCGUUGGCGUUAUGGUAACGCGUCUCCCUCCUAUGGAGAAGACUGCGGGUUCGAGUCCCGUACGGAACG [A14U A37U] | ≤ 0.5 |
| GUUCCGUUGGCGUUAUGGUAACGCGUCUCCCUCCUAAGGAGCAGACUGCGGGUUCGAGUCCCGUACGGAACG [A14U A42C] | 0.639 |
| GUUCCGUUGGCGUUAUGGUAGCGCGUCUCCCUCCUAAGGAGAAGACUGCGGGUUCGAGUCCCGUACGGAACG [A14U A21G] | 0.584 |
| GUUCCGUUGGCGUUAUGGUAACGCGUCUCCCUCCUAAGGCGAAGACUGCGGGUUCGAGUCCAGUAUGGAACG [A14U A40C C62A C66U] | 0.603 |
| GUUCCGUUGGCGUUAUGGUAACGCGUCUCCCUCCUAAGGAGAGGACUGCGGGUUCGAGUCCCCUACGGAACG [A14U A43G G63C] | ≤ 0.5 |
